Laboratory results as given in ChEMBL document CHEMBL1147968, “Novel lbeta-methylcarbapenems having cyclic sulfonamide moieties: synthesis and evaluation of in vitro antibacterial activity” (2007).

How the values were obtained:
[1] = test system: Corynebacterium diphtheriae; assay: Antibacterial activity against Corynebacterium diphtheriae after 18 to 24 hrs by agar dilution method; format: functional
In short: (§1)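 MICs were determined by agar dilution on test agar. An overnight tryptosoy broth culture was diluted in the same broth to about 10⁶ cells/mL and spotted with an inoculating device onto agar containing serial twofold dilutions of compound. Plates were incubated at 37 °C for 18–20 h, and the MIC was the lowest concentration with no visible growth.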

Priestia megaterium = assay: Antibacterial activity against Bacillus megaterium after 18 to 24 hrs by agar dilution method; format: functional; in short: as §1
Salmonella paratyphi = assay: Antibacterial activity against Salmonella paratyphi A after 18 to 24 hrs by agar dilution method; format: functional, Salmonella enterica subsp. enterica serovar Paratyphi A; conditions: Salmonella enterica
In short: (§2)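 Agar dilution on test agar with serial twofold dilutions of compound. Overnight tryptosoy broth cultures diluted in the same broth to about 10⁶ cells/mL, then applied with an inoculating device. Plates incubated at 37 °C for 18–20 h.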

Pasteurella multocida = assay: Antibacterial activity against Pasteurella multocida after 18 to 24 hrs by agar dilution method; format: functional; in short: as §1
Escherichia coli [2] = assay: Antibacterial activity against Escherichia coli TEM after 18 to 24 hrs by agar dilution method; format: functional; in short: as §1
Providencia rettgeri [3] = assay: Antibacterial activity against Proteus rettgeri 937 after 18 to 24 hrs by agar dilution method; format: functional; in short: as §1
Escherichia coli [4] = assay: Antibacterial activity against Escherichia coli 04 after 18 to 24 hrs by agar dilution method; format: functional; in short: as §1
Escherichia coli [5] = assay: Antibacterial activity against Escherichia coli 1507 after 18 to 24 hrs by agar dilution method; format: functional; in short: as §1
Enterobacter cloacae [6] = assay: Antibacterial activity against Enterobacter cloacae 34 after 18 to 24 hrs by agar dilution method; format: functional; in short: as §1
Trueperella pyogenes = assay: Antibacterial activity against Corynebacterium pyogenes after 18 to 24 hrs by agar dilution method; format: functional; in short: as §1
Enterococcus faecalis = assay: Antibacterial activity against Enterococcus faecalis 2347 after 18 to 24 hrs by agar dilution method; format: functional; in short: as §1
Citrobacter freundii = assay: Antibacterial activity against Citrobacter freundii 323 after 18 to 24 hrs by agar dilution method; format: functional; in short: as §1
Enterobacter cloacae [7] = assay: Antibacterial activity against Enterobacter cloacae 417 after 18 to 24 hrs by agar dilution method; format: functional; in short: as §1
Staphylococcus aureus [8] = assay: Antibacterial activity against Staphylococcus aureus giorgio after 18 to 24 hrs by agar dilution method; format: functional; in short: as §1
Serratia marcescens [9] = assay: Antibacterial activity against Serratia marcescens 3349 after 18 to 24 hrs by agar dilution method; format: functional; in short: as §1
Micrococcus luteus = assay: Antibacterial activity against Micrococcus luteus ATCC 9341 after 18 to 24 hrs by agar dilution method; format: functional; in short: as §1
Salmonella typhimurium = assay: Antibacterial activity against Salmonella Typhimurium after 18 to 24 hrs by agar dilution method; format: functional, Salmonella enterica subsp. enterica serovar Typhimurium; conditions: Salmonella enterica; in short: as §1
Escherichia coli [10] = assay: Antibacterial activity against Escherichia coli 0114 after 18 to 24 hrs by agar dilution method; format: functional; in short: as §1
Staphylococcus aureus [11] = assay: Antibacterial activity against Staphylococcus aureus 209P after 18 to 24 hrs by agar dilution method; format: functional; in short: as §1
Klebsiella pneumoniae [12] = assay: Antibacterial activity against Klebsiella pneumoniae 523 after 18 to 24 hrs by agar dilution method; format: functional; in short: as §1
Proteus mirabilis [13] = assay: Antibacterial activity against Proteus mirabilis 174/3 after 18 to 24 hrs by agar dilution method; format: functional; in short: as §1
[14] = Antibacterial activity against Salmonella give after 18 to 24 hrs by agar dilution method; format: functional, Salmonella enterica subsp. enterica serovar Give; conditions: Salmonella enterica; in short: as §1
Burkholderia cepacia = assay: Antibacterial activity against Pseudomonas cepacia after 18 to 24 hrs by agar dilution method; format: functional; in short: as §1
Pseudomonas aeruginosa [15] = assay: Antibacterial activity against Pseudomonas aeruginosa 77/2 after 18 to 24 hrs by agar dilution method; format: functional; in short: as §1
Streptococcus pneumoniae = assay: Antibacterial activity against Streptococcus pneumoniae 0025 after 18 to 24 hrs by agar dilution method; format: functional; in short: as §1
[16] = Antibacterial activity against Salmonella oranienburg after 18 to 24 hrs by agar dilution method; format: functional, Salmonella enterica subsp. enterica serovar Oranienburg; conditions: Salmonella enterica; in short: as §1
Streptococcus pyogenes = assay: Antibacterial activity against Streptococcus pyogenes 9889 after 18 to 24 hrs by agar dilution method; format: functional
In short: (§3)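 Agar dilution on test agar holding serial twofold dilutions of compound. Overnight tryptosoy broth cultures were diluted in the same broth to about 10⁶ cells/mL and spotted with an inoculating device. Plates were incubated at 37 °C for 18–20 h.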

Salmonella typhi = assay: Antibacterial activity against Salmonella typhi after 18 to 24 hrs by agar dilution method; format: functional, Salmonella enterica subsp. enterica serovar Typhi; conditions: Salmonella enterica; in short: as §2
Bacillus subtilis = assay: Antibacterial activity against Bacillus subtilis ATCC 6633 after 18 to 24 hrs by agar dilution method; format: functional; in short: as §1
Staphylococcus aureus [17] = assay: Antibacterial activity against Staphylococcus aureus 503 after 18 to 24 hrs by agar dilution method; format: functional; in short: as §1
Streptococcus agalactiae [18] = assay: Antibacterial activity against Streptococcus agalactiae B after 18 to 24 hrs by agar dilution method; format: functional; in short: as §1
Staphylococcus aureus [19] = assay: Antibacterial activity against Staphylococcus aureus 1218 after 18 to 24 hrs by agar dilution method; format: functional; in short: as §1
Enterobacter cloacae [20] = assay: Antibacterial activity against Enterobacter cloacae after 18 to 24 hrs by agar dilution method; format: functional; in short: as §1
Enterococcus faecium = assay: Antibacterial activity against Streptococcus faecium 77A after 18 to 24 hrs by agar dilution method; format: functional; in short: as §1
Haemophilus influenzae = assay: Antibacterial activity against Haemophilus influenzae 1210 after 18 to 24 hrs by agar dilution method; format: functional; in short: as §1
Escherichia coli [21] = assay: Antibacterial activity against Escherichia coli 0126 after 18 to 24 hrs by agar dilution method; format: functional; in short: as §1
Pseudomonas aeruginosa [22] = assay: Antibacterial activity against Pseudomonas aeruginosa 880/2 after 18 to 24 hrs by agar dilution method; format: functional; in short: as §1
Pseudomonas aeruginosa [23] = assay: Antibacterial activity against Pseudomonas aeruginosa 110/2 after 18 to 24 hrs by agar dilution method; format: functional; in short: as §1
Serratia marcescens [24] = assay: Antibacterial activity against Serratia marcescens 6093 after 18 to 24 hrs by agar dilution method; format: functional; in short: as §1
Acinetobacter baumannii = assay: Antibacterial activity against Acinetobacter baumannii 2289 after 18 to 24 hrs by agar dilution method; format: functional; in short: as §1
Staphylococcus = assay: Antibacterial activity against coagulase negative Staphylococcus after 18 to 24 hrs by agar dilution method; format: functional; in short: as §3
Serratia marcescens [25] = assay: Antibacterial activity against Serratia marcescens 14273 after 18 to 24 hrs by agar dilution method; format: functional; in short: as §1
Serratia marcescens [26] = assay: Antibacterial activity against Serratia marcescens 370 after 18 to 24 hrs by agar dilution method; format: functional; in short: as §1
Pseudomonas aeruginosa [27] = assay: Antibacterial activity against Pseudomonas aeruginosa 9027 after 18 to 24 hrs by agar dilution method; format: functional; in short: as §1
Salmonella = assay: Antibacterial activity against Salmonella orion after 18 to 24 hrs by agar dilution method; format: functional; in short: as §1
Proteus mirabilis [28] = assay: Antibacterial activity against Proteus mirabilis 112/3 after 18 to 24 hrs by agar dilution method; format: functional; in short: as §1
Pseudomonas aeruginosa [29] = assay: Antibacterial activity against Pseudomonas aeruginosa 5455 after 18 to 24 hrs by agar dilution method; format: functional; in short: as §1
Streptococcus agalactiae [30] = assay: Antibacterial activity against Streptococcus agalactiae 32 after 18 to 24 hrs by agar dilution method; format: functional; in short: as §1
Klebsiella pneumoniae [31] = assay: Antibacterial activity against Klebsiella pneumoniae 477 after 18 to 24 hrs by agar dilution method; format: functional; in short: as §1
Enterococcus durans = assay: Antibacterial activity against Streptococcus durans D after 18 to 24 hrs by agar dilution method; format: functional; in short: as §1
Providencia rettgeri [32] = assay: Antibacterial activity against Proteus rettgeri 936 after 18 to 24 hrs by agar dilution method; format: functional; in short: as §1
Escherichia coli [33] = assay: Antibacterial activity against Escherichia coli 086 after 18 to 24 hrs by agar dilution method; format: functional; in short: as §1
Proteus vulgaris = assay: Antibacterial activity against Proteus vulgaris 868 after 18 to 24 hrs by agar dilution method; format: functional; in short: as §1
Escherichia coli [34] = assay: Antibacterial activity against Escherichia coli V6311/65 after 18 to 24 hrs by agar dilution method; format: functional; in short: as §1

Measured: MIC

C[C@@H](O)C1C(=O)N2C(C(=O)O)=C(S[C@@H]3CN[C@H](CN4CCCN(C)S4(=O)=O)C3)[C@H](C)C12 (stereo not given in full)
0.01 µg/mL: [1] | Escherichia coli [2] | Trueperella pyogenes | Streptococcus pneumoniae | Staphylococcus aureus [17] | Enterobacter cloacae [20]
1.6 µg/mL: Pseudomonas aeruginosa [15] | Pseudomonas aeruginosa [27]
< 0.01 µg/mL: Streptococcus pyogenes | Enterococcus faecium | Streptococcus agalactiae [30]
6.25 µg/mL: Staphylococcus aureus [19]
3.12 µg/mL: Enterococcus faecalis | Haemophilus influenzae | Acinetobacter baumannii
0.4 µg/mL: Providencia rettgeri [3] | Burkholderia cepacia | Pseudomonas aeruginosa [22] | Serratia marcescens [25] | Providencia rettgeri [32] | Proteus vulgaris
0.025 µg/mL: Escherichia coli [4] | Enterobacter cloacae [6] | Citrobacter freundii | Klebsiella pneumoniae [12]
0.049 µg/mL: Serratia marcescens [9] | Staphylococcus
0.8 µg/mL: Pseudomonas aeruginosa [23]
1.56 µg/mL: Pseudomonas aeruginosa [29]
0.1 µg/mL: Salmonella typhimurium | [14] | [16] | Serratia marcescens [26] | Salmonella | Enterococcus durans
0.03 µg/mL: Salmonella typhi | Bacillus subtilis
0.05 µg/mL: Priestia megaterium | Salmonella paratyphi | Pasteurella multocida | Staphylococcus aureus [8] | Klebsiella pneumoniae [31] | Escherichia coli [34]
0.2 µg/mL: Proteus mirabilis [13] | Serratia marcescens [24] | Proteus mirabilis [28]
0.02 µg/mL: all other assays above

C[C@@H](O)[C@H]1C(=O)N2C(C(=O)O)=C(SCCNC=N)C[C@H]12 [IMIPENEM ANHYDROUS]
6.25 µg/mL: Haemophilus influenzae
0.02 µg/mL: Staphylococcus aureus [8]
12.5 µg/mL: Acinetobacter baumannii
0.2 µg/mL: Escherichia coli [2] | Providencia rettgeri [3] | [14] | Serratia marcescens [26] | Salmonella | Proteus mirabilis [28] | Klebsiella pneumoniae [31] | Providencia rettgeri [32]
0.391 µg/mL: Citrobacter freundii
0.195 µg/mL: Escherichia coli [4]
0.781 µg/mL: Enterobacter cloacae [6] | Serratia marcescens [9] | Klebsiella pneumoniae [12]
0.01 µg/mL: Trueperella pyogenes | Micrococcus luteus | Staphylococcus aureus [11] | Streptococcus agalactiae [18] | Streptococcus agalactiae [30]
< 0.01 µg/mL: [1] | Pasteurella multocida | Streptococcus pneumoniae | Streptococcus pyogenes | Staphylococcus aureus [17] | Enterococcus faecium
0.4 µg/mL: Salmonella typhimurium | [16] | Serratia marcescens [24]
0.8 µg/mL: Burkholderia cepacia | Pseudomonas aeruginosa [15] | Pseudomonas aeruginosa [22] | Pseudomonas aeruginosa [23] | Serratia marcescens [25] | Pseudomonas aeruginosa [27]
1.56 µg/mL: Enterococcus faecalis | Staphylococcus aureus [19]
0.05 µg/mL: Salmonella typhi | Escherichia coli [34]
0.025 µg/mL: Staphylococcus
0.03 µg/mL: Priestia megaterium | Bacillus subtilis
3.12 µg/mL: Pseudomonas aeruginosa [29]
0.1 µg/mL: all other assays above

C[C@@H](O)[C@H]1C(=O)N2C(C(=O)O)=C(S[C@@H]3CN[C@H](C(=O)N(C)C)C3)[C@H](C)[C@H]12 [MEROPENEM]
0.098 µg/mL: Staphylococcus
0.049 µg/mL: Escherichia coli [4] | Serratia marcescens [9] | Streptococcus agalactiae [30]
0.2 µg/mL: Pseudomonas aeruginosa [22] | Serratia marcescens [25]
0.8 µg/mL: Pseudomonas aeruginosa [15] | Enterococcus durans
0.4 µg/mL: Burkholderia cepacia | Pseudomonas aeruginosa [23] | Pseudomonas aeruginosa [27]
3.12 µg/mL: Haemophilus influenzae
0.02 µg/mL: [1] | Escherichia coli [2] | Escherichia coli [5] | Escherichia coli [10] | [14]
1.56 µg/mL: Pseudomonas aeruginosa [29]
0.025 µg/mL: Enterobacter cloacae [6] | Citrobacter freundii | Klebsiella pneumoniae [12]
6.25 µg/mL: Staphylococcus aureus [19]
12.5 µg/mL: Enterococcus faecalis | Acinetobacter baumannii
0.1 µg/mL: Staphylococcus aureus [8] | Staphylococcus aureus [11] | Proteus mirabilis [13] | Salmonella | Proteus mirabilis [28] | Providencia rettgeri [32] | Proteus vulgaris
0.01 µg/mL: Enterobacter cloacae [7] | Streptococcus pneumoniae | Salmonella typhi | Enterobacter cloacae [20] | Escherichia coli [34]
0.013 µg/mL: Streptococcus pyogenes
not listed: Salmonella paratyphi | Enterococcus faecium
0.05 µg/mL: all other assays above
